Source: PubChem (several laboratories)
Hsp70 activator – Hsp70 transcriptional activation, primary screen | HeLa Hsp70 promoter luciferase reporter, luminescence; scaled: vehicle 0, proteasome-inhibitor control 100% | activation, % at 10 µM | AID 1203 | hit rate 0.04% among 200,000;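 active means activation above the mean across all tested compounds plus 3 SD, cutoff set per campaign, cut at about 5.5% in these data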;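 further: 100% = MG132 at 30 µM as the positive control and 0% = DMSO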
Lmaj promast – Leishmania major promastigote growth inhibition | inhibition, % at 10 µM | Leishmania major promastigotes, resazurin fluorescence viability | hit rate 9% among 200,000; in the data active means inhibition above about 50%;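 further: promastigotes grown with compound for 44 hours at 28 °C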
HSF-1 act – increases HSF-1 driven luciferase reporter signal. NIH3T3-HGL HSF-1 luciferase reporter, MG132, 8 h; 100% = twice DMSO control signal. activation, % at 9 µM. hit rate 1.7% among 300,000. AID 504408;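 active means mean replicate activation of at least 50% with a set share of replicates each reaching 50%; inconclusive means only one of those two conditions met; inactive means mean below 50% and too few replicates reaching it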;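 further: 0% = median of the neutral control wells and 100% = twice that signal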
HSF1 inh – HSF1 inhibition; NIH3T3-HGL HSE-luciferase, MG132-induced, luminescence 8 h; stronger effect = lower value; activity change, negative = inhibition, % at 7.5 µM (by protocol); hit rate 0.77% among 300,000; AID 2098;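 active means more than half of replicate wells show activity change below -50%, luminescence cut by over half; inconclusive means some wells, but at most half, below -50%; inactive means no replicate well below -50%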;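 further: luciferase reports HSF-1 transcriptional activity via heat shock element; 0% = median of DMSO wells and -100% = zero luminescence signal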
T cruzi repl – T. cruzi replication inhibition. T. cruzi beta-gal in NIH3T3, luminescence, 90 h. inhibition, % (test concentration not listed). hit rate 1.4% among 300,000. AID 1885;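 active means mean inhibition across valid replicates above about 55%, limit read from the data; inconclusive means mean below that limit but half or more replicates reach it; inactive means mean below it, under half of replicates reach it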;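 further: signal also drops with host cell toxicity which is not excluded here; 0% = plate median of DMSO wells and 100% = zero luminescence signal; higher percent means less beta-gal luminescence so fewer parasites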
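System: NIH/3T3 fibroblasts plus reporter T. cruzi. Medium: DMEM plus 2% FBS. Probe or stimulus: 5000 reporter trypomastigotes per well. Compound: single 50 nL compound addition per well in DMSO. Incubation: co-culture of at least 90 h after 3 h attachment. Detection: GalScreen β-gal luminescence, detergent lysis, 60 min. Evaluation: parasite load inhibition, %.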
Numbers without * were called inactive; ? = inconclusive; . = no result shown. This is one part of a sample in which hits are shown more often than they occur.

SMILES	Hsp70 activator	Lmaj promast	HSF-1 act	HSF1 inh	T cruzi repl
CC(=O)N1CCN(S(=O)(=O)c2ccc(C)cc2)C1C (centres undefined)	.	.	3.2	-2.9	4.0
CCCOc1ccc(N2C(=O)CC(N(CCc3ccc(OC)c(OC)c3)C(=S)Nc3ccccc3)C2=O)cc1 (centres undefined)	-0.1	44.5	-6.9	2.3	63.7*
COc1cnc(-c2ccccn2)nc1Oc1ccccc1Cl	-0.1	43.7	-24.9	-24.3	-7.3
C/C(CCC1CC(C)OC1=O)=N/Nc1nc(-c2ccccc2)cs1 (centres undefined)	-0.2	76.2*	-14.1	-8.6	-3.6
Clc1ccc(SCCCCn2ccnc2)cc1	-0.1	100.1*	4.8	0.7	36.7
CCC(C(=O)NCCCN1CCCC1=O)n1c2ccccc2c2nc(=O)cc(C)n21 (centres undefined)	.	.	20.4	1.5	-21.1
NCCOc1ccc(C2CCCCC2)cc1	-0.1	100.0*	-0.7	-4.4	-21.8
COCCCNC(=O)c1ccc2c3c(onc13)-c1ccccc1C2=O	.	.	139.4*	100.5	16.3
Cc1ccc(NC(=O)Cc2c(C(=O)O)n(C)c3ccccc23)cc1F	0.3	-6.3	-6.5	-5.3	-17.1
CCN1CCN(c2cc(C)c3cc(NC(=O)c4ccncc4)ccc3n2)CC1	.	64.7*	-14.9	0.6	12.9
CCN(CC)S(=O)(=O)c1cccc(NC(=O)C(=O)c2c(-c3ccccc3)cc3ccccn23)c1	-0.3	98.3*	10.5	-3.3	48.2
C/C=C/c1ccc(OCC(=O)OCc2csc(CC(=O)Nc3ccccc3C)n2)c(OC)c1	.	.	18.2	-11.5	-2.8
CN(C)c1cccc(C(=O)OCC(=O)N(C)c2ccccc2)c1	.	.	26.4	-0.3	-6.8
COc1ccc(NC(=O)CCN2CCN(S(=O)(=O)c3ccc(C(C)C)cc3)CC2)cc1	-0.2	3.5	1.0	8.6	4.0
Cc1cccc(OCC(O)CN2CCN(C3CCCCC3)CC2)c1 (centres undefined)	0.0	90.8*	11.9	-6.6	-2.6
CSCCC(NC(=O)c1ccccc1C)C(=O)O (centres undefined)	0.0	0.5	0.6	-0.5	-24.2
CCNC(=O)/C(C#N)=C/c1c(N2CCN(Cc3ccc4c(c3)OCO4)CC2)nc2c(C)cccn2c1=O	-0.5	55.5*	-19.2	2.0	35.4
N#Cc1nc(COc2ccccc2)oc1NCCN1CCOCC1	-0.3	4.4	-0.8	-0.9	-3.2
O=C(Oc1cccc(NC(=O)c2cccs2)c1)c1cccc(S(=O)(=O)N2CCCC2)c1	-0.1	62.0*	29.6	13.3	1.7
Cn1c(Oc2ccccc2NCc2cc(Br)ccc2O)cc(=O)n(C)c1=O	-0.3	99.0*	-6.7	7.2	-4.1
O=C(Nc1ccc(N2CCCCCC2)cc1)c1ccccc1Cl	0.7	57.1*	60.3*	29.0	-5.1
COc1ccc(C(=O)Nc2ncccc2C)cc1S(=O)(=O)N1CCCc2ccccc21	.	.	1.1	-4.2	19.4
O=C(NCC1CC1)c1ccc2c3n(nc2c1)-c1ccccc1CO3	.	.	57.9*	30.3	12.1
COCCn1c(SCC(=O)N(C)c2c(N)n(Cc3ccccc3)c(=O)[nH]c2=O)nnc1-c1cccc(C)c1	.	.	4.3	2.3	-7.4
O=C(CSc1nc2ccccc2o1)N1c2ccccc2Sc2ccccc21	-0.3	82.2*	26.0	7.1	28.1
SMILES	Hsp70 activator	Lmaj promast	HSF-1 act	HSF1 inh	T cruzi repl
Nn1c(SCc2cccc(C(F)(F)F)c2)nnc1-c1ccco1	0.0	-3.4	26.6	4.3	5.6
CC(=O)Nc1ccc(N=Cc2c(O)c(C(=O)Nc3ccccc3)cc3ccccc23)cc1	-0.1	-10.8	-5.2	-19.1	-13.8
CC(=O)OC1CCC2(C)C(COc3ccc4ccc(=O)oc4c3)C(C)(O)CCC2C1(C)C (centres undefined)	-0.6	99.3*	15.7	5.6	26.8
CN1CCN(c2nc(-c3ccc(C(C)(C)C)cc3)nc3ccccc23)CC1	.	.	-84.1	-80.1*	37.3
CN1C2CCC1/C(=C\c1ccccc1)C(=O)/C2=C\c1ccccc1	1.2	93.8*	34.6	23.5	21.2
COc1ccc(C(=O)CC(=O)C(=O)Nc2ccccc2Cl)cc1	.	.	12.9	2.8	-6.0
N#CC1=C(N)C2=CCCC[C@H]2[C@H](c2ccc(Br)cc2)C1(C#N)C#N	0.0	77.7*	.	.	.
N#C/C(=C\c1cccc([N+](=O)[O-])c1)C(=O)NCc1ccc(Cl)cc1	-0.2	50.6*	.	.	.
O=C(Cc1ccc(Cl)cc1Cl)Nc1ccc(OC(F)F)c(Cl)c1	-0.1	52.5*	-7.7	-6.0	36.3
Cc1ccsc1/C=C(\C#N)C(=O)NC1CCS(=O)(=O)C1 (centres undefined)	-0.1	-7.2	-7.5	-4.9	-4.0
